Tests used:
[1] = test system: DRV1-transfected macrophages; assay: Real-time phagocytosis of live E. coli, macrophages overexpressing DRV1/GPR32; assay type: cell-based, human; details: 10 nM
Summary of the method: (§1)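 Macrophages were transfected with a human GPR32 expression vector or a mock vector (5 μg) using Jet-PEI. Cells were re-plated on chamber slides 48 h later and imaged 24 h after that in a stage-top incubator. Compound (10 nM) was given for 15 min at 37 °C, then BacLight Green-labelled E. coli at 50:1. Fluorescence was imaged every 10 min for 60 min, 4 fields/well at 40X. Results are % above vehicle from 3 donors.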

[2] = molecular target: T1, DRV1/GPR32 (Homo sapiens, UniProt O75388); assay: GPR32 PathHunter β-Arrestin Assay; assay type: cell-based
Summary of the method: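 CHO-K1 PathHunter GPR32 cells were grown with geneticin 800 μg/mL and hygromycin B 300 μg/mL, then seeded at 2,500 cells/well in 1536-well plates overnight. Compounds in DMSO were tested at 11 points (1:3, 57 μM–1 nM) for 90 min at 37 °C, then detection reagent was added for 1 h and luminescence read. DMSO (0.57%) set 0%; a 2-fold signal increase set 100%. Two experiments in triplicate.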

[3] = molecular target: recombinant human DRV1 (Homo sapiens, UniProt O75388); assay: Electrical cell substrate impedance sensing; assay type: cell-based; details: for direction of impedance change: CHO cells expressing DRV1, concentration not stated
Summary of the method: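 GPR32- or mock-transfected CHO cells were seeded at 0.1×10^6 per well of an 8-well ECIS electrode array. Test compounds were added in serum-free medium at 100 nM–10 μM. Impedance across the monolayer was recorded every 4 s for 10 min at 37 °C. Tracings are representative of 3 independent experiments.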

[4] = test system: human macrophages; assay: CD163; assay type: cell-based; details: 10 nM, 24h; significant only for RvD1
[5] = molecular target: T1, DRV1/GPR32; assay: GPR32 cAMP HTRF signaling assay; assay type: cell-based; details: for effect on forskolin-stimulated cAMP: forskolin 8 μM
Summary of the method: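 CHO-K1 PathHunter GPR32 cells were seeded at 1,800 cells/well for 20 h, then stimulated with forskolin (8 μM final) plus Ro 20-1724 (100 μM final). Compounds were added as 1:3 dilutions (57 μM–1 nM final) for 30 min at 37 °C. cAMP was read by HTRF as the 665/615 nm ratio ×10,000. Forskolin alone set 0%; DMSO (0.57%) set −100%. Two experiments in triplicate.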

[6] = test system: human macrophages; assay: Macrophage phagocytosis of serum-treated zymosan; assay type: cell-based; details: human MΦ; for phagocytosis of STZ, dose response: 0.1pM-10 nM, 15 min preincubation; for increase of phagocytosis of STZ above vehicle: 10 pM
Summary of the method: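 GM-CSF-differentiated human macrophages were plated at 50,000 cells/well in PBS++ and used 24 h later. Compounds (0.1 pM–10 nM) were added for 15 min at 37 °C, pH 7.45. FITC-labelled serum-treated zymosan was then added at 10:1 for 40 min at 37 °C. Extracellular signal was quenched with trypan blue and fluorescence read at Ex 493/Em 535 nm. Results are % above vehicle, triplicates from 3–4 donors, with curve fitting.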

[7] = test system: mock-transfected macrophages; assay: Real-time phagocytosis of live E. coli, mock-transfected macrophages; assay type: cell-based, human; details: 10 nM
Summary of the method: as §1

[8] = test system: CHO-WT cells; assay: ECIS in wild-type CHO cells; assay type: cell-based, Chinese hamster; details: 1μM
[9] = hGPR32/DRV1-transfected, 10 min

Sequence of recombinant human DRV1 (O75388 whole entry): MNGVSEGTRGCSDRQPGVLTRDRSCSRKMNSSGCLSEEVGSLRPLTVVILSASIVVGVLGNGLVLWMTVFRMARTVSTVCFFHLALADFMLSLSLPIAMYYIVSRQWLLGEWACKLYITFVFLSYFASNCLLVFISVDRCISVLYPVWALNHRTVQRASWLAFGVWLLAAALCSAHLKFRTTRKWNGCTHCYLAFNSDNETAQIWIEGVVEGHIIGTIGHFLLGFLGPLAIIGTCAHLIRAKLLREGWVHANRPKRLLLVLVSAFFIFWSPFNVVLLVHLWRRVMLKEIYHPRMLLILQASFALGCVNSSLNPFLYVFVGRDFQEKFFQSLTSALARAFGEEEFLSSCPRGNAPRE
T1 sequence (O75388 whole entry): as above

Row | Compound | increase of phagocytosis of E. coli above vehicle control [1, 9] [%] | EC50 [2] [nM] | direction of impedance change [3] | impedance change ([3]; CHO-DRV1, 100 nM-10 μM) | increase of CD163 levels compared to vehicle [4] [%] | EC50 [5] [nM] | effect on forskolin-stimulated cAMP [5] | phagocytosis of STZ, dose response [6] | increase of phagocytosis of STZ above vehicle [6] | increase of phagocytosis of E. coli above vehicle control ([1]; DRV1-transfected, 20–30 min) [%] | increase of phagocytosis of E. coli above vehicle control ([7]; 20–30 min) | impedance change ([3]; CHO-hDRV1, 100 nM) | β-arrestin signal increase above basal cell activity ([2]; GPR32 β-arrestin cells, 11 concentrations 57 μM to 1 nM) | impedance change ([3]; CHO-DRV1 cells, 1μM) | impedance change [8] | increase of phagocytosis of E. coli above vehicle control ([7]; 10 min) | phagocytosis of STZ ([6]; 0.1–10 nM) | β-arrestin activity ([2]; dose response)
1 | Cc1c(-c2cccc(NC(=O)c3ccc(F)c(F)c3)c2)nc2ncccn12 [C2A, 3,4-difluoro-N-[3-(3-methylimidazo[1,2-a]pyrimidin-2-yl)phenyl]benzamide] | > 40 | 370 | increased impedance | dose-dependently elicited rapid changes in impedance | 13.3 | 50 | dose-dependently reduced forskolin-stimulated cAMP release | enhanced phagocytosis in a dose-dependent manner | 35–40% |  |  |  |  |  |  |  |  | 
2 | CC/C=C\C[C@H](O)/C=C/C=C\C=C\C=C\[C@@H](O)[C@@H](O)C/C=C\CCC(=O)O [RvD1, 7S,8R,17S-trihydroxy-4Z,9E,11E,13Z,15E,19Z-docosahexaenoic acid, reference compound] |  |  | reduced impedance |  | 25.7 |  |  | dose-dependently increased phagocytosis | ~ 60% | > 100 | 30–40% | time-dependently reduced impedance |  |  |  |  |  | 
3 | O=C(Nc1nnc(S(=O)(=O)N2CCOCC2)s1)c1cccc(Br)c1 [C1B, 3-bromo-N-(5-morpholin-4-ylsulfonyl-1,3,4-thiadiazol-2-yl)benzamide] |  | 3790 | increased impedance | dose-dependently elicited rapid changes in impedance |  | 320 | dose-dependently reduced forskolin-stimulated cAMP release |  |  |  |  |  |  |  |  |  |  | 
4 | COc1cccc(C(=O)Nc2cccc(-c3nc4ncccn4c3C)c2)c1 [C2B, 3-methoxy-N-[3-(3-methylimidazo[1,2-a]pyrimidin-2-yl)phenyl]benzamide] |  | 1170 | increased impedance | dose-dependently elicited rapid changes in impedance |  | 190 | dose-dependently reduced forskolin-stimulated cAMP release |  |  |  |  |  |  |  |  |  |  | 
5 | COc1ccccc1N1CCN(CCN(C(=O)c2ccc(F)cc2)c2ccccn2)CC1 [pMPPF, 4-Fluoro-N-{2-[4-(2-methoxyphenyl)-1-piperazinyl]ethyl}-N-(2-pyridinyl)benzamide, reference compound] |  | 1160 | increased impedance |  | 13.7 |  | dose-dependently reduced forskolin-stimulated cAMP release | enhanced phagocytosis in a dose-dependent manner | ~ 60% | > 50 |  |  | ~ 30% | increased | did not give significant impedance changes |  |  | 
6 | COc1cccc(C(=O)Nc2nnc(S(=O)(=O)N3CCOCC3)s2)c1 [C1A, 3-methoxy-N-(5-morpholin-4-ylsulfonyl-1,3,4-thiadiazol-2-yl)benzamide] | > 70 | 930 | increased impedance | dose-dependently elicited rapid changes in impedance | 4.7 | 380 | dose-dependently reduced forskolin-stimulated cAMP release | enhanced phagocytosis in a dose-dependent manner | 35–40% |  |  |  |  |  |  | ~ 15% |  | 
7 | NCCc1c[nH]c2ccc(O)cc12 [5-HT] |  |  |  |  |  |  |  |  |  |  |  |  |  |  |  |  | did not significantly increase phagocytosis | 
8 | COc1ccccc1N1CCN(CCN(C(=O)c2ccc(I)cc2)c2ccccn2)CC1 [pMPPI, 4-iodo-N-{2-[4-(2-methoxyphenyl)-1-piperazinyl]ethyl}-N-(2-pyridinyl)benzamide, reference compound] |  |  | reduced impedance |  | 20.0 | 2500 | increased forskolin-stimulated cAMP release | enhanced phagocytosis in a dose-dependent manner | significantly less potent than pMPPF |  |  |  |  | reduced impedance | did not give significant impedance changes |  |  | not β-arrestin activities
